Experimental data: ChEMBL document CHEMBL5236609, “Optimization of 1,2,4-Triazole-3-thiones toward Broad-Spectrum Metallo-β-lactamase Inhibitors Showing Potent Synergistic Activity on VIM- and NDM-1-Producing Clinical Isolates” (J Med Chem, 2022)
Activity calls are given as the source filed them. The calls are words filed in the database; no cut-off is given here.

How the values were obtained:
Bacteria [1] = experiment: Inhibition of bacterial IMP-1 (unknown origin) expressed in Escherichia coli EXPRESS BL21(DE3) assessed as inhibition constant by measuring rate of substrate hydrolysis at 100 uM by UV-visible spectrophotometry relative to control
In short: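 Reporter-substrate assay with purified MBL (1–70 nM final) in 50 mM HEPES pH 7.5 at 30 °C. […] Inhibitor 0.5–1000 μM final. Ki derived from the v0/vi vs [I] slope assuming competitive inhibition, or from a Dixon plot. Ki given when inhibition >70%, otherwise % inhibition at 100 μM. Triplicate.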

Bacteria [2] = experiment: Inhibition of bacterial NDM-1 (unknown origin) assessed as Zn(II) content in protein at 48 uM at 48 uM by overnight equilibrium dialysis
In short: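 VIM-2 or NDM-1 (3 μM final) in 50 mM HEPES pH 7.5 mixed with compound at 0–48 μM. Incubated 1 h on ice, then dialysed overnight at 4 °C against 50 mM HEPES pH 7.5. Zn(II) content measured by atomic absorption at 213.86 nm against a zinc standard curve. Each point averages three samples.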

Bacteria [3] = experiment: Inhibition of bacterial VIM-2 (unknown origin) assessed as decrease in Zn(II) content in protein at 50 uM by native MS analysis
In short: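 Purified VIM-2 or NDM-1 was given 2 mM TCEP and 2 equiv ZnCl2, incubated 1 h, and dialysed overnight into 100 mM ammonium acetate pH 7.5. Enzyme at 10 μM was then incubated 5 min with 50 μM compound. Positive-mode nanoESI on an Orbitrap, scanning m/z 1000–4000. Species assigned from deconvoluted masses.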

[4] = Binding affinity to Zn(II) assessed as dissociation constant by isothermal calorimetric assay
[5] = Binding affinity to Zn(II) assessed as change in enthalpy by isothermal calorimetric assay
[6] = Chelation of Zn(II) in bacterial VIM-2 (unknown origin) by isothermal calorimetric assay
In short: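 ITC at 25 °C. VIM-2 at 19 μM in 10 mM HEPES-NaOH, 0.15 M NaCl, pH 7.5 with DMSO matched to 1%, titrated with compound at 200 μM: one 0.5 μL injection, then 19 × 2 μL at 150 s intervals. Buffer dilution heats subtracted. Nonlinear fit gives n, Ka and ΔH°; values regarded as apparent.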

[7] = Plasma protein binding in CD-1 mouse plasma measured after 4 hrs by LC-MS/MS analysis; type: ADME, cell-free; conditions: read-out: PPB (converted)
In short: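 Binding to mouse plasma proteins (mixed gender) measured; diclofenac as control.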

[8] = target: T1, Protein deacetylase HDAC6 (Homo sapiens) (UniProt Q9UBN7); experiment: Inhibition of recombinant human His-tagged HDAC6 expressed in baculovirus expression system using fluorogenic peptide substrate measured after 45 mins at 100 uM relative to control
T1 sequence (whole entry): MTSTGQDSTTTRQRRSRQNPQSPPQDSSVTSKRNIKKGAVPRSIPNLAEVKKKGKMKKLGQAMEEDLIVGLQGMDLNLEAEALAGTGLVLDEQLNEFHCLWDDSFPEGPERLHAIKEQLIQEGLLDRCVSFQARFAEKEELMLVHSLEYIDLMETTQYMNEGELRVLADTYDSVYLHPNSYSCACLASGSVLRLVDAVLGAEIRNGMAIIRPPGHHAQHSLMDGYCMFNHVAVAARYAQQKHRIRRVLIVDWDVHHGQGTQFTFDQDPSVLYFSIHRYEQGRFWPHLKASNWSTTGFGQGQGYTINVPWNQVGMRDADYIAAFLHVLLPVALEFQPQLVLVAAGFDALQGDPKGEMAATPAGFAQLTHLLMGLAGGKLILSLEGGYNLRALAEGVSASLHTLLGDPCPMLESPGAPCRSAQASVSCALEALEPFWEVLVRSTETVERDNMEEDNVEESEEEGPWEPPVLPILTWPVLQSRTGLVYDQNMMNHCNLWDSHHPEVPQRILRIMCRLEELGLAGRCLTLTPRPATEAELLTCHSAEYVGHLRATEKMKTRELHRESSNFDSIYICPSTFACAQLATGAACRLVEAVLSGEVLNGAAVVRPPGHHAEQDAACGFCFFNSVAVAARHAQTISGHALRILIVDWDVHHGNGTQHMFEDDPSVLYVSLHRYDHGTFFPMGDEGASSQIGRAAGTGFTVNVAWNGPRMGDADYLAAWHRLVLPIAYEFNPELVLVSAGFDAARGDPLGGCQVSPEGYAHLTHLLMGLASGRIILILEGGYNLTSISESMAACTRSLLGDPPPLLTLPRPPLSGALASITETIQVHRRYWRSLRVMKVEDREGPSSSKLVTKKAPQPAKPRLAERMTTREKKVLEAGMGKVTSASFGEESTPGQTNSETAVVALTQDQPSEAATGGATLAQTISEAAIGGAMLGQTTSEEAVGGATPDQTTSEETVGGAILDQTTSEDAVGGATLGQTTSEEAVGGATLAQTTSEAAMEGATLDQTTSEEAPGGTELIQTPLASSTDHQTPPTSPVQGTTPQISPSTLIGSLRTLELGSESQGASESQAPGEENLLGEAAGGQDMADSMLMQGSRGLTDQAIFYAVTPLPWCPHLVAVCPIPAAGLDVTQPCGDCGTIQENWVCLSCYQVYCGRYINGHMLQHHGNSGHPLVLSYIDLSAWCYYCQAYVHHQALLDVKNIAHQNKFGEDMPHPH
In short: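 Human HDAC6 fluorimetric kit with Fluor de Lys substrate; panobinostat as control inhibitor. Percent inhibition at 100 μM, one experiment in duplicate.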

O=C(O)[C@H](CCCn1c(-c2ccccc2)n[nH]c1=S)N(Cc1ccccn1)Cc1ccccn1
inhibition (Bacteria [1]): < 30% | Activity (Bacteria [2]): 1.09 equiv | inhibition (Bacteria [3]): Active | Kd [4]: 10 nM | deltaH [5]: 6 kcal/mol | Activity [6]: inactive | fraction unbound at 4 h [7]: 0.313 | inhibition [8]: < 100%

O=C(O)[C@H](CCCn1c(-c2ccccc2)n[nH]c1=S)N(Cc1c[nH]cn1)Cc1c[nH]cn1
inhibition (Bacteria [1]): 40% | Activity (Bacteria [2]): 1.09 equiv | inhibition (Bacteria [3]): Active | Kd [4]: 10 nM | deltaH [5]: 5 kcal/mol | Activity [6]: Active | fraction unbound at 4 h [7]: 0.324 | inhibition [8]: < 100%

O=C(O)[C@H](CCn1c(-c2ccccc2)n[nH]c1=S)N(Cc1c[nH]cn1)Cc1c[nH]cn1
fraction unbound at 4 h [7]: 0.45 | inhibition [8]: < 100%

Cc1[nH]cnc1CN(Cc1c[nH]cn1)[C@@H](CCCn1c(-c2ccccc2)n[nH]c1=S)C(=O)O
fraction unbound at 4 h [7]: 0.377 | inhibition [8]: < 100%

O=C(O)[C@H](CCCn1c(-c2ccc3ccccc3c2)n[nH]c1=S)N(Cc1c[nH]cn1)Cc1c[nH]cn1
fraction unbound at 4 h [7]: 0.048 | inhibition [8]: < 100%
